# Data published in publication PMC3841333 (Theranostics, 2013).
# Key:
# tumors = settings: cited from earlier work
# integrin αvβ3 = test: ^99mTc-3P-RGD2 SPECT/CT tumor uptake during linifanib therapy, MDA-MB-435 model; type: in vivo, athymic nude mice
# Summary of the method: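 Size-matched groups (n = 5; mean tumor 180 ± 90 mm3) of female nude mice with fat-pad MDA-MB-435 tumors received vehicle (0.15% HPMC, 2% ethanol, 5% Tween 80, 20% PEG400, 73% saline) or test compound at 12.5 mg/kg orally twice daily (>8 h apart) from day 0. Radiotracer (>95% radiochemical purity, in saline) was given i.v. Multi-pinhole SPECT/CT on days -1, 1, 4 and 11 was quantified as %ID and %ID/cm3.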
# MDA-MB-435 tumors = test: Tumor immunohistochemistry; type: in vivo, athymic nude mice
# Summary of the method: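 Fat-pad MDA-MB-435 tumors came from mice given vehicle or oral test compound (12.5 mg/kg twice daily) and were harvested on days -1, 1, 4 and 11. Frozen 5 μm OCT sections were fixed in ice-cold acetone (10 min) and blocked in 10% goat serum (30 min). They were stained 1 h with hamster anti-integrin β3 and rat anti-CD31 (1:100), then Cy3/FITC secondaries (1:100), and read by fluorescence microscopy. H&E sections were examined for blood vessels.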
# U87MG gliomas = settings: xenografted U87MG model; cited from earlier work
# PC-3 prostate tumors = settings: xenografted PC-3 model; cited from earlier work
# [1] = test system: pre-clinical tumor models; settings: variety of pre-clinical tumor models; cited from earlier work
# [2] = test system: VEGF and PDGF receptor families; settings: in vitro; cited from earlier work
# tumor = settings: 2 days after sunitinib therapy; cited from earlier work
# integrin αvβ3 and αvβ5 = settings: low concentrations; cited from earlier work
# [3] = 12.5 mg/kg orally twice daily, as early as 24 h, SPECT/CT quantification, n = 5
compound,measurement,setting,value
Cc1nc(Nc2ncc(C(=O)Nc3c(C)cccc3Cl)s2)cc(N2CCN(CCO)CC2)n1 [dasatinib],uptake of ^64Cu-DOTA-RGD in the treated tumors,tumors,significantly reduce
Cc1ccc(F)c(NC(=O)Nc2ccc(-c3cccc4[nH]nc(N)c34)cc2)c1 [linifanib],%ID tumor uptake of ^99mTc-3P-RGD2 in linifanib-treated group,integrin αvβ3; [3],dramatic reduction
same,%ID/cm^3 tumor uptake of ^99mTc-3P-RGD2 in linifanib-treated group,integrin αvβ3; [3],dramatic reduction
same,tumor uptake (%ID and %ID/g) of ^99mTc-3P-RGD2 in linifanib-treated group,integrin αvβ3; over the next 10 days after the first 24 h of linifanib therapy,steady tumor uptake reduction
same,blood vessel density,"MDA-MB-435 tumors; H&E staining of tumor slices, within 24 h after initiation of linifanib therapy",dramatically reduced
same,integrin αvβ3 on neovasculature,"MDA-MB-435 tumors; IHC staining of tumor slices, after 24 h of linifanib therapy",disappeared almost completely
same,tumor cell integrin αvβ3 expression level,"MDA-MB-435 tumors; IHC staining of tumor slices, during the 11-day period of linifanib therapy",decreased steadily
same,tumor uptake (%ID and %ID/cm^3) and T/M ratios of ^99mTc-3P-RGD2 after linifanib treatment,U87MG gliomas,significant decrease
same,tumor volume or tumor uptake of ^99mTc-3P-RGD2 after linifanib treatment,PC-3 prostate tumors,no significant changes
same,effect on tumors in vivo,[1],pronounced regression of tumors
same,phosphorylation of members of VEGF and PDGF receptor families,[2],inhibit the phosphorylation
CCN(CC)CCNC(=O)c1c(C)[nH]c(/C=C2\C(=O)Nc3ccc(F)cc32)c1C [sunitinib],tumor uptake of [^18F]AH111585 after sunitinib therapy,tumor,significantly reduced
Cilengitide,effect on tumor growth and angiogenesis,integrin αvβ3 and αvβ5,stimulate tumor growth and angiogenesis
